Jurkat NFkB inh: lowers PMA/ionomycin-induced NF-kB signal in Jurkat cells; inhibition, % at 4 µM; PMA/ionomycin-induced NF-kB luciferase reporter, luminescence; hit rate 0.53% among 330,000; AID 435003; in the data active = inhibition above about 50%
UPR CHOP act: activators of apoptotic arm of unfolded protein response (CHOP); CHO-CHOP luciferase reporter, UPR activation, luminescence; percent of tunicamycin response over DMSO baseline; activation, % at 10 µM; hit rate 0.34% among 330,000; AID 449763;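 active = at 10 µM dose, activation of 40% or more, normalized to positive control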;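 note: 100% = tunicamycin at 10 µg/mL and 0% = DMSO alone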
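measured by = luciferase luminescence | assay system = CHO-CHOP cells, stable luciferase reporter of PERK-eIF2a-CHOP signalling | amount = 500 reporter cells seeded per well | timing = 6 h compound exposure at 37 °C after overnight seeding | controls = positive tunicamycin 10 µg/mL, negative DMSO alone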
CHOP inh: inhibitors of CHOP induction in ER stress response. CHO-K1 CHOP-promoter luciferase, tunicamycin-induced, 15-18 h. inhibition, % at 10 µM. hit rate 3.8% among 220,000;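 active = compounds that reduced the stress-induced luciferase reporter signal by more than about 70% of percent inhibition, limit read from the data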;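 note: 0% = tunicamycin plus vehicle and 100% = wells without tunicamycin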
697 NFkB inh: inhibitors of the PMA/ionomycin-induced NF-kB reporter in 697 B cells; 697 B-cell NF-kB luciferase reporter, 16 h; inhibition, % at 4 µM; hit rate 0.33% among 330,000; AID 435022; in the data active = inhibition above about 35%
XBP1 UPR activ: adaptive UPR (XBP1) activation. activation, % at 20 µM. CHO-XBP1 luciferase reporter, IRE1-XBP1 UPR activation, luminescence; percent of tunicamycin response, DMSO as zero. hit rate 0.33% among 330,000. AID 463104;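 active = versus positive control, 20 µM dose yields 30% or more activation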;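 note: 100% = tunicamycin at 10 µg/mL and 0% = DMSO only wells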
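Test system: CHO-XBP1 luciferase reporter cells | Buffer or medium: Serum-containing F12 medium, 10% FBS | Schedule: 6 h compound exposure at 37 °C, 5% CO2 | Detection: Steady-Glo luciferase glow luminescence, 10 min after reagent addition | Read-out basis: Activation, % of tunicamycin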
Gli-Sufu block: antagonists of Gli-Sufu signaling. inhibition, % at 5 µM. AID 588413. Sufu-KO-LIGHT fibroblasts, Gli luciferase reporter luminescence. hit rate 0.74% among 340,000;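 active = inhibition above about 55%, limit read from the data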;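 note: 0% = DMSO-treated cells and 100% = wells with medium but no cells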
CHOP confirm: confirmation of CHOP induction inhibitors; CHO-CHOP promoter luciferase reporter, tunicamycin-induced, luminescence; hit rate 45% among 2,100; shares compounds with CHOP inh; AID 504437; inhibition, % at 10 µM;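 active = mean of three repeat readings of reporter signal inhibition above a set limit, cut at about 70% in these data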;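 note: 0% = tunicamycin plus vehicle and 100% = wells lacking tunicamycin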
Starred values were filed as active, the others as inactive; / = no result shown. Hits are enriched below; roughly 3.9% of the tested compounds scored in any of these assays.

SMILES	Jurkat NFkB inh	UPR CHOP act	CHOP inh	697 NFkB inh	XBP1 UPR activ	Gli-Sufu block	CHOP confirm
O=c1c2ccccc2c(C=Nc2cccc(O)c2)c(O)n1-c1ccc2c(c1)OCO2	27	2	107*	-6	3	-27	16
CCn1nc(C)cc1C(=O)N1CCCC(N(C)CCc2ccc(OC)c(OC)c2)C1 (configuration not stated)	-1	-1	/	-3	-4	1	/
Cc1ccc(C)c(N2C(=O)CC(Cc3ccc(Br)cc3)C2=O)c1 (configuration not stated)	6	0	/	-23	-3	-5	/
CCOC(=O)c1c(C)nc2ccccc2c1-c1ccccc1	-3	0	36	-12	-1	7	/
O=C(Nc1nc2ccccc2s1)C1CC(=O)N(c2ccc(Cl)cc2)C1 (configuration not stated)	1	-1	105*	13	1	-6	16
C=CCOc1ccc2c(c1)C(=NO)c1cc(OCC=C)ccc1-2	-11	2	104*	-65	7	9	59
CCCCCCOC(=O)Nc1ccc(S(=O)(=O)Nc2cccc([N+](=O)[O-])c2)cc1	-3	-2	106*	-8	1	5	110*
COC(=O)[C@@]1(Cc2ccccc2)[C@H]2C(=O)N(C)C(=O)[C@H]2[C@H]2CN=C(SCc3ccc(C#N)cc3)N21	/	4	/	9	5	0	/
O=[N+]([O-])c1ccc(S(=O)(=O)c2cccc(C(F)(F)F)c2)nc1	14	-10	/	-31	-11	-1	/
O=C(Nc1cccc(-c2nc3ccccc3[nH]2)c1)c1cccc(NC(=O)c2ccco2)c1	-28	8	107*	12	-2	-13	-20
CCOC(=O)CS(=O)(=O)c1nc(-c2ccccc2)cc(C(F)(F)F)n1	-7	-11	/	-51	-9	-4	/
CC(C)c1ccc(NS(=O)(=O)c2ccc(-n3cccn3)cc2)cc1	5	1	/	-18	0	-7	/
CCN(CC)c1ccc2cc(/C(N)=N/NC(=O)c3cccs3)c(=O)oc2c1	48	27	102*	-9	93*	/	-5
COc1ccc(Cl)cc1NC(=O)CSc1nc(NS(=O)(=O)c2ccc(C)cc2)cc(=O)[nH]1	3	8	/	7	6	14	/
CCCn1c2ccccc2c2cnn(CC(=O)NCCCN3CCN(c4ccccc4)CC3)c(=O)c21	2	-2	/	-21	-2	15	/
Cc1ccc2nc(/C(C#N)=C/c3ccc(-c4cccc([N+](=O)[O-])c4)o3)[nH]c2c1	/	/	108*	/	/	6	52
CC[C@H](C)[C@H](NC(=O)c1ccc(Cl)cc1)C(=O)OCC(=O)c1ccc2c(c1)NC(=O)CO2	9	0	105*	18	6	4	30
Nc1ccc(N2CCCCCC2)cc1	19	38	/	-23	3	/	128*
Oc1ccc(/C=N/Nc2cc(N3CCCC3)nc(N3CCCC3)n2)cc1	13	4	109*	-22	25	7	14
CCCCC1=CC2=C(c3ccco3)C(=O)C(C)(OC(=O)c3ccc(OC)cc3)C(=O)C2=CN1Cc1ccccc1 (configuration not stated)	-11	0	105*	-4	-2	19	73*
O=C(NC1CCSc2ccccc21)c1cc([N+](=O)[O-])ccc1N1CCOCC1 (configuration not stated)	26	1	/	6	-1	9	/
O=C1NN=C(c2ccc(Cl)cc2)CC1c1cccc(Cl)c1 (configuration not stated)	18	-3	102*	24	-3	31	44
O=C(Nc1cc(Cl)ccc1O)c1cc2n(n1)C(C(F)(F)F)CC(c1ccc3c(c1)OCO3)N2 (configuration not stated)	21	-3	105*	-5	-5	10	89*
O=C(N/N=C/c1ccc(O)c2ncccc12)c1cccc(Br)c1	8	2	105*	-20	1	-5	38
Cc1cccc(N2CCN(C(=O)NCc3ccc(F)cc3)CC2)c1C	3	0	/	5	-3	-22	/
SMILES	Jurkat NFkB inh	UPR CHOP act	CHOP inh	697 NFkB inh	XBP1 UPR activ	Gli-Sufu block	CHOP confirm
CCOc1ccc(-c2nc(N)ncc2Oc2cccc(OC)c2)c(O)c1	15	0	110*	-26	3	-14	25
O=C(NCc1ccccn1)c1ccc2nc(C3CCCCC3)oc2c1	0	3	/	-83	-1	8	/
O=C(CN1C(=O)S/C(=C\c2ccc(Cl)cc2)C1=O)NNC(=O)c1ccccc1O	/	/	106*	/	/	3	14
COc1ccc(NC(=O)CSCC(=O)Nc2cccc3ncccc23)cc1	-2	0	/	-4	2	-4	/
CCOC(=O)c1c(C)[nH]c(C(=O)OCC(=O)NCc2ccccc2)c1C	-4	2	/	5	3	-4	/
COc1ccc(CNCCC(c2ccc(F)cc2)c2ccc(OC)cc2)cc1 (configuration not stated)	-2	-1	68	6	-3	24	/
CN1CCN(CC(=O)N2CCn3c4c(c5cc(C6CCCCC6)ccc53)CCCC42)CC1 (configuration not stated)	-8	9	/	-17	26	7	132*
CCc1nnc(NC(=O)CSc2ccc(-c3nc4ccc(C)cc4[nH]3)cn2)s1	-98	1	100*	-8	2	4	1
Cc1cc(C)cc(OCc2ccc(C(=O)N3N=C(C(F)F)CC3(O)C(F)F)o2)c1 (configuration not stated)	6	0	102*	18	2	-7	57
CCOC(=O)c1cc([N+](=O)[O-])c([N+](=O)[O-])cc1NC(C)=O	/	/	107*	/	/	-3	91*
CCn1c2ccccc2c2cc(NC(=O)CSc3nnc(-c4ccc(OC)cc4)n3N)ccc21	-64	-1	102*	-35	14	8	43
CC(=O)Nc1cccc(C(=O)NC2CCCc3c2cnn3-c2ccccc2F)c1 (configuration not stated)	6	1	/	7	-5	-2	/
C/C(=N\Nc1nc2ccccc2[nH]1)c1ccc([N+](=O)[O-])cc1	-4	2	102*	-8	5	-4	26
Cc1ccc2nc(-c3cccc(NC(=O)c4ccc5c(c4)OCCO5)c3)oc2c1	-15	5	17	-13	2	-27	/
Cc1ccc(C(=O)N2CC(C)OC(C)C2)cc1S(=O)(=O)N1CCCCC1 (configuration not stated)	4	0	/	2	-1	4	/
O=C(Nc1ccc(O)c(-c2nc3ccccc3s2)c1)c1cccs1	3	2	11	0	2	0	/
Cc1cc(Cl)ccc1N=c1ssnc1Cl	3	-2	108*	-6	5	3	16
CCOc1ccc(-c2n[nH]c(C)c2Oc2ccc(OC)cc2)c(O)c1	10	5	108*	-14	6	1	88*

Screening results as filed in PubChem BioAssay.
